Results taken from ChEMBL document CHEMBL1155717, “Monoterpene glycosides and triterpene acids from Eriobotrya deflexa” (J Nat Prod, 2001).
The source made the active and inactive calls. The rule behind the calls is not given here.

Assays:
[1] = Antiinflammatory activity in human PMNC assessed as inhibition of proliferation; assay type: functional
Summary of the method: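 In vitro antiproliferation assay on human mononuclear cells (T lymphocytes, B lymphocytes and macrophages) isolated from peripheral blood. Compounds were tested at up to 100 µM, and activity was expressed as IC50.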

[2] = organism: Homo sapiens; assay: Antiinflammatory activity in human PMNC assessed as inhibition of proliferation upto 10 uM; assay type: functional

SMILES	IC50 [1]	Activity [2]
C[C@@H]1CC[C@]2(C(=O)O)CC[C@]3(C)C(=CC[C@@H]4[C@@]5(C)[C@H](O)C(=O)[C@H](O)C(C)(C)[C@@H]5CC[C@]43C)[C@@H]2[C@]1(C)O	32.5 µM	
C[C@@H]1CC[C@]2(C(=O)O)CC[C@]3(C)C(=CC[C@@H]4[C@@]5(C)CC(=O)[C@H](O)C(C)(C)[C@@H]5CC[C@]43C)[C@@H]2[C@]1(C)O	38.1 µM	
C=C[C@](C)(CCC=C(C)C)O[C@@H]1O[C@H](CO[C@@H]2O[C@@H](C)[C@H](OC(=O)/C=C\c3ccc(O)cc3)[C@@H](O[C@@H]3O[C@@H](C)[C@H](O)[C@@H](O)[C@H]3O)[C@H]2O)[C@@H](O)[C@H](O)[C@H]1O		inactive
C[C@@H]1CC[C@]2(C(=O)O)CC[C@]3(C)C(=CC[C@@H]4[C@@]5(C)[C@H](O)[C@@H](O)C(=O)C(C)(C)[C@@H]5CC[C@]43C)[C@@H]2[C@]1(C)O	26.9 µM	
C[C@@H]1CC[C@]2(C(=O)O)CC[C@]3(C)C(=CC[C@@H]4[C@@]5(C)C[C@@H](O)C(=O)C(C)(C)[C@@H]5CC[C@]43C)[C@@H]2[C@]1(C)O	40 µM	
C[C@@H]1CC[C@]2(C(=O)O)CC[C@]3(C)C(=CC[C@@H]4[C@@]5(C)C[C@@H](O)[C@@H](O)C(C)(C)[C@@H]5CC[C@]43C)[C@@H]2[C@]1(C)O [EUSCAPHIC ACID]	28.8 µM	
C=C[C@](C)(CCC=C(C)C)O[C@@H]1O[C@H](CO[C@@H]2O[C@@H](C)[C@H](OC(=O)/C=C/c3ccc(O)cc3)[C@@H](O[C@@H]3O[C@@H](C)[C@H](O)[C@@H](O)[C@H]3O)[C@H]2O)[C@@H](O)[C@H](O)[C@H]1O		inactive
